Tests used:
[1] = tested on: cocaine induced behaviors; settings: cited from earlier work
[2] = stability of stock solutions; format: physicochemical
[3] = stability of CM156 in rat plasma QC samples under various storage conditions; format: in vitro ADME; settings: for stability in rat plasma: 10, 400 and 3000 ng/mL
Summary of the method: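 Blank rat plasma was spiked to QC levels of 10, 400 and 3000 ng/mL, six replicates each. Conditions were three freeze–thaw cycles (−20 °C 24 h, thaw at room temperature, refreeze 12–24 h), room temperature for 12 h, −20 °C for 1 month, and autosampler reinjection after 24 h at 25 °C. Samples were chloroform-extracted with aripiprazole internal standard, analysed by UPLC/MS, and compared with fresh QCs.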

[4] = pilot intravenous pharmacokinetic study in rats; format: in vivo; settings: male, Sprague-Dawley, rat, plasma, 5 mg/kg
Summary of the method: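 Six male Sprague-Dawley rats (180–200 g) with right jugular vein cannulas, fasted 12 h before and 4 h after dosing. Single 5 mg/kg i.v. bolus in saline (0.2 µm filtered) via cannula, flushed with heparinized saline. Plasma from centrifuged blood (10,000 × g, 20 min, 4 °C) held at −20 °C. Chloroform extraction with aripiprazole internal standard. HILIC UPLC/MS in SIR mode (m/z 390; IS 448). Mean ± SD, n = 6.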

[5] = tested on: sigma-1 receptors; settings: sigma-1 and sigma-2 in the nanomolar and subnanomolar range; cited from earlier work
[6] = tested on: sigma-2 receptors; settings: sigma-1 and sigma-2 in the nanomolar and subnanomolar range; cited from earlier work
[7] = tested on: sigma receptors; settings: cited from earlier work
[8] = tested on: effects of cocaine; settings: cited from earlier work
[9] = rat plasma, long term for 30 days (−20 °C), spiked 10 ng/mL
[10] = rat plasma, long term for 30 days (−20 °C), spiked 400 ng/mL
[11] = rat plasma, short term for 12 h (25 °C), spiked 10 ng/mL
[12] = rat plasma, short term for 12 h (25 °C), spiked 400 ng/mL
[13] = rat plasma, three freeze thaw cycles, spiked 400 ng/mL
[14] = rat plasma, three freeze thaw cycles, spiked 3000 ng/mL
[15] = reconstituted samples, auto sampler for 24 h (25 °C), spiked 10 ng/mL
[16] = reconstituted samples, auto sampler for 24 h (25 °C), spiked 400 ng/mL
[17] = reconstituted samples, auto sampler for 24 h (25 °C), spiked 3000 ng/mL

## S=c1sc2ccccc2n1CCCCN1CCN(C2CCCCC2)CC1 [CM156, 3-(4-(4-cyclohexylpiperazin-1-yl)butyl)benzo[d]thiazole-2(3H)-thione]
[1]
  cocaine induced place conditioning behaviors: significantly attenuate
  expression of cocaine induced behavioral sensitization: significantly attenuate
[2]; one week at −20 °C
  stock solution stability: stable
[2]; room temperature
  time stock solution is stable: at least 6 h
[3]; during three freeze/thaw cycles
  stability in rat plasma: stable
[3]; [9]
  Measured concentration: 11.2 ± 0.9 ng/mL
  RE (relative error): 12.8%
[3]; [10]
  Measured concentration: 394.8 ± 17.8 ng/mL
  RE (relative error): −1.3%
[3]; rat plasma, long term for 30 days (−20 °C), spiked 3000 ng/mL
  Measured concentration: 2879.4 ± 243.1 ng/mL
[3]; [11]
  Measured concentration: 8.6 ± 0.7 ng/mL
  RE (relative error): −12.3%
[3]; [12]
  Measured concentration: 403.6 ± 9.2 ng/mL
  RE (relative error): 2.3%
[3]; rat plasma, short term for 12 h (25 °C), spiked 3000 ng/mL
  Measured concentration: 2879.4 ± 145.2 ng/mL
[3]; rat plasma, three freeze thaw cycles, spiked 10 ng/mL
  Measured concentration: 9.2 ± 1.1 ng/mL
[3]; [13]
  Measured concentration: 406.4 ± 8.8 ng/mL
  RE (relative error): 1.6%
[3]; [14]
  Measured concentration: 2879.4 ± 209.8 ng/mL
  RE (relative error): −4.0%
[3]; [15]
  Measured concentration: 10.0 ± 0.2 ng/mL
  RE (relative error): 2.2%
[3]; [16]
  Measured concentration: 404.4 ± 4.7 ng/mL
  RE (relative error): 1.1%
[3]; [17]
  Measured concentration: 2901.1 ± 59.2 ng/mL
  RE (relative error): −3.3%
[3]; stored at room temperature for 12 h
  stability in rat plasma: stable
[3]; stored at −20 °C for 1 month
  stability in rat plasma: stable
[3]; stored for 24 h in the autosampler at 25 °C
  stability in reconstituted samples: stable
[4]
  AUC(0-inf): 802 ng·h/mL
  Cmax: 1300 ± 200 ng/mL
  MRT: 1.5 h
  Vd: 9.6 ± 1.4 L/kg
  clearance: 103 mL/min/kg
[4]; Elimination half-life (t1/2), rats, single intravenous dose of 5 mg/kg, n = 6, mean ± SD
  half-life: 1.1 ± 0.4 h
[5]
  affinity for sigma-1 receptors: high affinity
[6]
  affinity for sigma-2 receptors: high affinity

## COC(=O)[C@H]1[C@@H](OC(=O)c2ccccc2)C[C@@H]2CC[C@H]1N2C [cocaine]
[7]
  affinity for sigma receptors: about 2 µm

## CN(CCc1ccc(Cl)c(Cl)c1)CCN1CCCC1 [BD 1008]
[8]
  convulsions of cocaine: attenuation
  locomotor stimulant effects of cocaine: blockade
  rewarding effects of cocaine: attenuation

— publication PMC3992999 (Journal of chromatography. B, Analytical technologies in …, 2011)
